Source: PubChem BioAssay (Broad Institute)
Most compounds without a hit are left out; they make up all but 2.2% or so of the library.
C2C12 statin – suppressors of simvastatin-induced myotoxicity in C2C12 myotubes; actives 0.78% (n = 330,000); rescue of ATP level, % at 7.49 µM; ATP luminescence, 48 h; scaled: DMSO 0, geranylgeraniol control 100; AID 602340;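 active = mean ATP rescue above about 67%, or every replicate alone reaching that limit, limit read from the data, passing the limit was not always enough; inconclusive = no clear call, values can overlap the other calls; inactive = mean under the limit and some replicate under it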;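 note: myotubes were challenged with 10 µM simvastatin during compound exposure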
DENV2 CPE rescue – inhibitors of DENV2 cytopathic effect; DENV2-infected cells, cytopathic effect rescue, plate reader; CPE inhibition, % at 9.99 µM; actives 1.7% (n = 350,000); in the data active = CPE inhibition above about 20%, passing the limit was not always enough; inconclusive = no clear call, values can overlap the other calls; tested in BHK-21 cells
E-sel inducer – E-selectin induction on HUVECs | activation, % at 7.58 µM | actives 0.37% (n = 260,000) | HUVEC E-selectin immunofluorescence imaging; normalized: neutral wells 0, TNF-alpha wells 100 | P16581;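 active = mean E-selectin-positive cell signal at least 10% of the positive control, reached in at least 60% of replicates, without over 20% cell loss; inconclusive = no rule given, readout overlaps actives, possibly toxicity-flagged; inactive = the rest, including those meeting only one limit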
Target sequence (P16581 whole entry, looked up): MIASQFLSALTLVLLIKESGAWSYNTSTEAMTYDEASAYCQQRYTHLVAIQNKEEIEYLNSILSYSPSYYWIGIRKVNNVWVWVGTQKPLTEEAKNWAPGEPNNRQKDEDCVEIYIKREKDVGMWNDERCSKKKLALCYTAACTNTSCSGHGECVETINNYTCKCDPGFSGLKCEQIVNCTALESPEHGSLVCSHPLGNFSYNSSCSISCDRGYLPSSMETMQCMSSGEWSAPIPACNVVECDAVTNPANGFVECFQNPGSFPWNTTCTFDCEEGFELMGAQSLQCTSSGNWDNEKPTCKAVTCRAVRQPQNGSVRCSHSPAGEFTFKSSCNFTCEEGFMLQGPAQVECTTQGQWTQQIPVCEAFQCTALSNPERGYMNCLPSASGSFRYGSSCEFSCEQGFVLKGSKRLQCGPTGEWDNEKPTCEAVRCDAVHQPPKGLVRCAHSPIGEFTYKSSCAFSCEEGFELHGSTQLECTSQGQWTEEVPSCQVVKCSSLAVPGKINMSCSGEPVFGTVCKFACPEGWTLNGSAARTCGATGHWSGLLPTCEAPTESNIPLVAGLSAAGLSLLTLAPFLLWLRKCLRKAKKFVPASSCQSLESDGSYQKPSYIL
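Test system: HUVEC | Signal: Immunofluorescence imaging | Read-out: Percent E-selectin-positive cells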
Hits are given with their value; - = inactive; ? = inconclusive; . = no result given.

SMILES | C2C12 statin | DENV2 CPE rescue | E-sel inducer
CCCNC(=O)Nc1ccc2c(c1)C(=O)N(C)C[C@@H](OC)[C@@H](C)CN(Cc1cncnc1)[C@H](C)CO2 | - | . | -
COC(=O)[C@@]1(Cc2ccccc2CN=[N+]=[N-])N=C(c2ccc(OCCCO)cc2)O[C@H]1c1ccccc1N=[N+]=[N-] | . | - | .
CN(C)C(=O)c1ccc(-c2ccc([C@H]3[C@@H](C#N)N(C(=O)C4CCOCC4)[C@H]3CO)cc2)cc1 | - | - | -
COc1ccc(C#Cc2ccc([C@H]3[C@@H](CO)N4CCCCN(S(=O)(=O)c5ccccc5)C[C@@H]34)cc2)cc1 | - | 82 | -
CCCNC(=O)N(C)C[C@H]1Oc2cc(C3=CCCCC3)ccc2S(=O)(=O)N([C@@H](C)CO)C[C@@H]1C | - | - | -
Cc1noc(C)c1NC(=O)N(C)C[C@H]1Oc2c(NS(=O)(=O)c3cn(C)cn3)cccc2C(=O)N([C@H](C)CO)C[C@H]1C | - | - | -
COc1ccc(S(=O)(=O)n2ccc(C)n2)cc1C | - | ? | .
O=C(CC1NCCN(Cc2ccccc2)C1=O)Nc1ccccc1 (centres undefined) | . | 71.6 | -
C/C=C/c1ccc([C@H]2[C@@H](CO)N(C(=O)NC(C)C)[C@H]2CN(C)C(=O)CC)cc1 | - | - | -
C[C@@H]1CCCCO[C@H](CN(C)CC2CCCCC2)[C@@H](C)CN([C@H](C)CO)C(=O)c2cc(NC(=O)Nc3cccc4ccccc34)ccc2O1 | . | - | -
COc1ccc(NC(=O)Nc2ccc3c(c2)C(=O)N([C@H](C)CO)C[C@@H](C)[C@@H](CN(C)Cc2ccc(C(F)(F)F)cc2)OCCCC[C@H](C)O3)cc1 | 157.9 | - | -
CCOC(=O)C1=C(CS(=O)(=O)c2ccc(C)cc2)NC(=O)NC1c1cc(OC)c(O)c(OC)c1 (centres undefined) | - | 36.6 | -
C/C=C/c1ccc([C@@H]2[C@@H](CO)N3C(=O)CN(Cc4ccccc4)C[C@H]23)cc1 | . | 25 | -
CC(C)[C@H](N)c1nnc(SCC(=O)c2ccc(Cl)cc2)o1 | - | . | .
O=C1CCCCCCC(=O)[C@H](O)C[C@H](c2ccccc2)O1 | . | 50 | -
COc1ccccc1CNC(=O)C[C@@H]1C[C@H]2c3cc(NS(C)(=O)=O)ccc3O[C@H]2[C@H](CO)O1 | - | - | -
CO[C@H]1CN(C)C(=O)c2cc(NC(=O)CC(F)(F)F)ccc2OC[C@H](C)N(CC2CC2)C[C@H]1C | . | 54.4 | -
CCc1c(C)sc(NC(=O)c2ccco2)c1C(=O)N1CCOCC1 | - | . | .
CN(C)CC(=O)N1[C@H](CO)[C@@H](c2ccccc2-c2ccccc2F)[C@@H]1C#N | . | ? | -
COc1ccc(S(=O)(=O)N[C@H]2CC[C@@H](CC(=O)NCc3ccccc3F)O[C@@H]2CO)cc1 | - | ? | -
CC(=O)NC[C@H]1[C@H](c2ccc(-c3cccnc3)cc2)[C@@H](CO)N1C(=O)C1CC1 | - | - | -
C[C@@H]1CN([C@@H](C)CO)C(=O)Cc2cc(NS(=O)(=O)c3cn(C)cn3)ccc2O[C@H]1CN(C)C(=O)Nc1ccc(F)cc1 | - | - | -
Cc1nc(N)sc1-c1nnc(SCC(=O)Nc2ccccc2C(F)(F)F)n1C | 141.6 | . | .
Cc1ccc2cc(CN(Cc3ccco3)C(=O)NCc3ccccc3)c(=O)[nH]c2c1C | - | . | .
C=CCOc1cc(C)nc(-c2ccccc2O)n1 | - | . | .
SMILES | C2C12 statin | DENV2 CPE rescue | E-sel inducer
COc1ccccc1C#Cc1ccc2c(c1)[C@@H]1[C@@H](CCN1C(=O)c1ccccc1)[C@H](CO)N2 | . | 45.1 | -
C[C@@H]1CCCCO[C@H](CN(C)S(=O)(=O)c2ccc(F)cc2)[C@H](C)CN([C@@H](C)CO)C(=O)c2cc(NS(C)(=O)=O)ccc2O1 | 81 | - | -
CC(C)NC(=O)N1CCCCN2[C@@H](CO)[C@H](c3ccc(C#CC4CC4)cc3)[C@@H]2C1 | - | - | -
N#C[C@H]1[C@H](c2ccc(C#CC3CCCCC3)cc2)[C@@H](CO)N1C(=O)Cc1ccccn1 | - | 87 | -
CC(C)CC1NC(=O)c2ccccc2-n2c1nc1cc(F)ccc1c2=O (centres undefined) | . | - | -
CCCN1C[C@H](C)[C@H](OC)CN(C)C(=O)c2ccc(NC(=O)CC(F)(F)F)cc2OC[C@H]1C | . | - | -
O=C(O)C[C@H]1CC[C@@H](NC(=O)c2ccccc2F)[C@H](CO)O1 | - | - | -
CC1=[N+](C)c2ccc3ccccc3c2C1(C)C | . | ? | 196
CCC(=O)OCC(=O)Nc1cc(C)c(C)cc1[N+](=O)[O-] | - | . | -
COc1ccc(-c2cc(N3C(=O)Nc4ccccc4N3O)n[nH]2)cc1OC | . | 38 | .
C[C@H](CO)N1C[C@H](C)[C@@H](CN(C)Cc2ccc3c(c2)OCO3)Oc2ccc(NC(=O)CCCN(C)C)cc2CC1=O | - | . | -
